# Measured values taken from ChEMBL document CHEMBL2311390, “Synthesis and preliminary evaluation of pharmacological properties of some piperazine derivatives of xanthone” (Bioorg Med Chem, 2013).
# Tests used:
# Rattus norvegicus [1] = assay: Cardiotoxicity in Wistar rat assessed as hear beats per min at 5 mg/kg, iv after 15 mins by ECG analysis; assay type: toxicity, organism-based; set-up: dose 5 mg/kg, route intravenous; details: in vivo, 0.25 h
# In short: (§1)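 Male normotensive Wistar rats, 170–350 g, six per group. Compound given iv at a constant volume of 1 mL/kg. ECG was recorded just before dosing and at 1, 5 and 15 min after. PQ, QRS and QT intervals and heart rate were read from the trace. Groups were compared by one-way ANOVA.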
# Rattus norvegicus [2] = assay: Cardiotoxicity in Wistar rat assessed as QT interval at 5 mg/kg, iv after 15 mins by ECG analysis; assay type: toxicity, organism-based; set-up: dose 5 mg/kg, route intravenous; details: in vivo, 0.25 h; in short: as §1
# Rattus norvegicus [3] = assay: Cardiotoxicity in Wistar rat assessed as PQ interval at 5 mg/kg, iv after 15 mins by ECG analysis; assay type: toxicity, organism-based; set-up: dose 5 mg/kg, route intravenous; details: in vivo, 0.25 h; in short: as §1
# Rattus norvegicus [4] = assay: Cardiotoxicity in Wistar rat assessed as QT interval at 5 mg/kg, iv after 10 mins by ECG analysis; assay type: toxicity, organism-based; set-up: dose 5 mg/kg, route intravenous; details: in vivo
# Rattus norvegicus [5] = assay: Cardiotoxicity in Wistar rat assessed as QRS interval at 5 mg/kg, iv after 10 mins by ECG analysis; assay type: toxicity, organism-based; set-up: dose 5 mg/kg, route intravenous; details: in vivo
# Rattus norvegicus [6] = assay: Cardiotoxicity in Wistar rat assessed as PQ interval at 5 mg/kg, iv after 10 mins by ECG analysis; assay type: toxicity, organism-based; set-up: dose 5 mg/kg, route intravenous; details: in vivo
# Rattus norvegicus [7] = assay: Cardiotoxicity in Wistar rat assessed as hear beats per min at 5 mg/kg, iv after 5 mins by ECG analysis; assay type: toxicity, organism-based; set-up: dose 5 mg/kg, route intravenous; details: in vivo; in short: as §1
# Rattus norvegicus [8] = assay: Cardiotoxicity in Wistar rat assessed as QRS interval at 5 mg/kg, iv after 5 mins by ECG analysis; assay type: toxicity, organism-based; set-up: dose 5 mg/kg, route intravenous; details: in vivo; in short: as §1
# Rattus norvegicus [9] = assay: Hypotensive activity in normotensive Wistar rat assessed as reduction of diastolic blood pressure at 0.31 mg/kg, iv after 5 mins; assay type: functional, Artery
# In short: (§2)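 Male normotensive Wistar rats were anaesthetised with thiopental 75 mg/kg ip. The right carotid artery was cannulated with heparinised saline for pressure recording. After 5 min of stabilisation, compound was injected into the tail vein at 1 mL/kg. Systolic and diastolic pressure were followed up to 60 min. Data are means ± SEM of 5–6 rats, analysed by one-way ANOVA.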
# Rattus norvegicus [10] = assay: Hypotensive activity in normotensive Wistar rat assessed as reduction of systolic blood pressure at 0.31 mg/kg, iv after 60 mins; assay type: functional, Artery
# In short: (§3)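 Male normotensive Wistar rats (170–350 g) anaesthetised with thiopental 75 mg/kg ip; right carotid artery cannulated with heparinised saline-filled polyethylene tubing for pressure recording. After a 5 min stabilisation, compound given into the caudal vein at 1 mL/kg. Systolic pressure is recorded at 0, 5, 10, 20, 30 and 60 min, and the data are reported as mean ± SEM of five to six animals, with one-way ANOVA.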
# Rattus norvegicus [11] = assay: Hypotensive activity in normotensive Wistar rat assessed as reduction of systolic blood pressure at 0.31 mg/kg, iv after 30 mins; assay type: functional, Artery; in short: as §3
# Rattus norvegicus [12] = assay: Hypotensive activity in normotensive Wistar rat assessed as reduction of diastolic blood pressure at 0.16 mg/kg, iv after 60 mins; assay type: functional, Artery; in short: as §2
# Rattus norvegicus [13] = assay: Hypotensive activity in normotensive Wistar rat assessed as reduction of diastolic blood pressure at 0.16 mg/kg, iv after 20 mins; assay type: functional, Artery; in short: as §2
# Rattus norvegicus [14] = assay: Hypotensive activity in normotensive Wistar rat assessed as reduction of diastolic blood pressure at 0.16 mg/kg, iv after 30 mins; assay type: functional, Artery; in short: as §2
# Rattus norvegicus [15] = assay: Hypotensive activity in normotensive Wistar rat assessed as reduction of diastolic blood pressure at 0.16 mg/kg, iv after 5 mins; assay type: functional, Artery; in short: as §2
# Rattus norvegicus [16] = assay: Hypotensive activity in normotensive Wistar rat assessed as reduction of systolic blood pressure at 0.16 mg/kg, iv after 10 mins; assay type: functional, Artery; in short: as §2
# Rattus norvegicus [17] = assay: Hypotensive activity in normotensive Wistar rat assessed as reduction of systolic blood pressure at 0.16 mg/kg, iv after 20 mins; assay type: functional, Artery; in short: as §3
# Rattus norvegicus [18] = assay: Hypotensive activity in normotensive Wistar rat assessed as reduction of systolic blood pressure at 0.16 mg/kg, iv after 5 mins; assay type: functional, Artery; in short: as §3
# Rattus norvegicus [19] = assay: Hypotensive activity in normotensive Wistar rat assessed as reduction of diastolic blood pressure at 0.31 mg/kg, iv after 60 mins; assay type: functional, Artery; in short: as §2
# Rattus norvegicus [20] = assay: Hypotensive activity in normotensive Wistar rat assessed as reduction of diastolic blood pressure at 0.625 mg/kg, iv after 30 mins; assay type: functional, Artery; in short: as §2
# Rattus norvegicus [21] = assay: Hypotensive activity in normotensive Wistar rat assessed as reduction of diastolic blood pressure at 0.625 mg/kg, iv after 10 mins; assay type: functional, Artery; in short: as §2
# Rattus norvegicus [22] = assay: Hypotensive activity in normotensive Wistar rat assessed as reduction of diastolic blood pressure at 0.625 mg/kg, iv after 20 mins; assay type: functional, Artery; in short: as §2
# Rattus norvegicus [23] = assay: Hypotensive activity in normotensive Wistar rat assessed as reduction of diastolic blood pressure at 0.625 mg/kg, iv after 5 mins; assay type: functional, Artery; in short: as §2
# Rattus norvegicus [24] = assay: Hypotensive activity in normotensive Wistar rat assessed as reduction of systolic blood pressure at 0.625 mg/kg, iv after 30 mins; assay type: functional, Artery; in short: as §3
# Rattus norvegicus [25] = assay: Hypotensive activity in normotensive Wistar rat assessed as reduction of systolic blood pressure at 0.625 mg/kg, iv after 60 mins; assay type: functional, Artery; in short: as §3
# Rattus norvegicus [26] = assay: Hypotensive activity in normotensive Wistar rat assessed as reduction of systolic blood pressure at 0.625 mg/kg, iv after 5 mins; assay type: functional, Artery; in short: as §3
# Rattus norvegicus [27] = assay: Hypotensive activity in normotensive Wistar rat assessed as reduction of diastolic blood pressure at 1.25 mg/kg, iv after 60 mins; assay type: functional, Artery; in short: as §2
# Rattus norvegicus [28] = assay: Hypotensive activity in normotensive Wistar rat assessed as reduction of diastolic blood pressure at 1.25 mg/kg, iv after 30 mins; assay type: functional, Artery; in short: as §2
# Rattus norvegicus [29] = assay: Hypotensive activity in normotensive Wistar rat assessed as reduction of diastolic blood pressure at 1.25 mg/kg, iv after 10 mins; assay type: functional, Artery; in short: as §2
# Rattus norvegicus [30] = assay: Hypotensive activity in normotensive Wistar rat assessed as reduction of systolic blood pressure at 1.25 mg/kg, iv after 60 mins; assay type: functional, Artery; in short: as §3
# Rattus norvegicus [31] = assay: Hypotensive activity in normotensive Wistar rat assessed as reduction of diastolic blood pressure at 1.25 mg/kg, iv after 5 mins; assay type: functional, Artery; in short: as §2
# Rattus norvegicus [32] = assay: Hypotensive activity in normotensive Wistar rat assessed as reduction of systolic blood pressure at 1.25 mg/kg, iv after 30 mins; assay type: functional, Artery; in short: as §3
# Rattus norvegicus [33] = assay: Hypotensive activity in normotensive Wistar rat assessed as reduction of systolic blood pressure at 1.25 mg/kg, iv after 20 mins; assay type: functional, Artery; in short: as §3
# Rattus norvegicus [34] = assay: Hypotensive activity in normotensive Wistar rat assessed as reduction of systolic blood pressure at 1.25 mg/kg, iv after 10 mins; assay type: functional, Artery; in short: as §3
# Rattus norvegicus [35] = assay: Cardiotoxicity in Wistar rat assessed as hear beats per min at 10 mg/kg, iv after 15 mins by ECG analysis; assay type: toxicity, organism-based; set-up: dose 10 mg/kg, route intravenous; details: in vivo, 0.25 h; in short: as §1
# Rattus norvegicus [36] = assay: Cardiotoxicity in Wistar rat assessed as QT interval at 10 mg/kg, iv after 15 mins by ECG analysis; assay type: toxicity, organism-based; set-up: dose 10 mg/kg, route intravenous; details: in vivo, 0.25 h; in short: as §1
# Rattus norvegicus [37] = assay: Cardiotoxicity in Wistar rat assessed as QRS interval at 10 mg/kg, iv after 15 mins by ECG analysis; assay type: toxicity, organism-based; set-up: dose 10 mg/kg, route intravenous; details: in vivo, 0.25 h; in short: as §1
# Rattus norvegicus [38] = assay: Cardiotoxicity in Wistar rat assessed as PQ interval at 10 mg/kg, iv after 15 mins by ECG analysis; assay type: toxicity, organism-based; set-up: dose 10 mg/kg, route intravenous; details: in vivo, 0.25 h; in short: as §1
# Rattus norvegicus [39] = assay: Cardiotoxicity in Wistar rat assessed as hear beats per min at 10 mg/kg, iv after 5 mins by ECG analysis; assay type: toxicity, organism-based; set-up: dose 10 mg/kg, route intravenous; details: in vivo; in short: as §1
# Rattus norvegicus [40] = assay: Cardiotoxicity in Wistar rat assessed as QRS interval at 10 mg/kg, iv after 5 mins by ECG analysis; assay type: toxicity, organism-based; set-up: dose 10 mg/kg, route intravenous; details: in vivo; in short: as §1
compound,measurement,setting,value
Cl.Cl.Cl.O=c1c2ccc(Cl)cc2oc2c(OCC(O)CN3CCN(C/C=C/c4ccccc4)CC3)cccc12 (racemic),Activity,Rattus norvegicus [1],329.3 bpm
same,Activity,Rattus norvegicus [2],74.6 ms
same,Activity,Rattus norvegicus [3],45.2 ms
same,Activity,Rattus norvegicus [4],74.7 ms
same,Activity,Rattus norvegicus [5],20.2 ms
same,Activity,Rattus norvegicus [6],46 ms
same,Activity,Rattus norvegicus [7],317.3 bpm
same,Activity,Rattus norvegicus [8],20.2 ms
COc1ccccc1N1CCN(CC(O)COc2cccc3c(=O)c4ccccc4oc23)CC1.Cl (racemic),Activity,Rattus norvegicus [9],102.8 mmHg
same,Activity,Rattus norvegicus [10],116 mmHg
same,Activity,Rattus norvegicus [11],118.6 mmHg
same,Activity,Rattus norvegicus [12],101.5 mmHg
same,Activity,Rattus norvegicus [13],103.8 mmHg
same,Activity,Rattus norvegicus [14],101.8 mmHg
same,Activity,Rattus norvegicus [15],109.2 mmHg
same,Activity,Rattus norvegicus [16],124.8 mmHg
same,Activity,Rattus norvegicus [17],118.5 mmHg
same,Activity,Rattus norvegicus [18],124 mmHg
same,Activity,Rattus norvegicus [19],98.4 mmHg
COc1ccccc1N1CCN(CC(COc2cccc3c(=O)c4ccccc4oc23)OC(C)=O)CC1.Cl (racemic),Activity,Rattus norvegicus [20],93.2 mmHg
same,Activity,Rattus norvegicus [21],96.4 mmHg
same,Activity,Rattus norvegicus [22],95.4 mmHg
same,Activity,Rattus norvegicus [23],95.6 mmHg
same,Activity,Rattus norvegicus [24],120.6 mmHg
same,Activity,Rattus norvegicus [25],123.2 mmHg
same,Activity,Rattus norvegicus [26],124.8 mmHg
same,Activity,Rattus norvegicus [27],89.6 mmHg
same,Activity,Rattus norvegicus [28],90.8 mmHg
same,Activity,Rattus norvegicus [29],93.6 mmHg
same,Activity,Rattus norvegicus [30],116.6 mmHg
same,Activity,Rattus norvegicus [31],92.8 mmHg
same,Activity,Rattus norvegicus [32],117.6 mmHg
same,Activity,Rattus norvegicus [33],117 mmHg
same,Activity,Rattus norvegicus [34],118.4 mmHg
Cl.Cl.Cl.O=c1c2ccc(Cl)cc2oc2c(OCC(O)CN3CCN(CCOc4ccccc4)CC3)cccc12 (racemic),Activity,Rattus norvegicus [35],283.41 bpm
same,Activity,Rattus norvegicus [36],53.2 ms
same,Activity,Rattus norvegicus [37],20.4 ms
same,Activity,Rattus norvegicus [38],32.81 ms
same,Activity,Rattus norvegicus [39],303.69 bpm
same,Activity,Rattus norvegicus [40],18.8 ms
same,Activity,Rattus norvegicus [27],103.6 mmHg
same,Activity,Rattus norvegicus [28],100.6 mmHg
same,Activity,Rattus norvegicus [29],101.2 mmHg
same,Activity,Rattus norvegicus [30],114.8 mmHg
same,Activity,Rattus norvegicus [31],102.6 mmHg
same,Activity,Rattus norvegicus [32],113.2 mmHg
same,Activity,Rattus norvegicus [33],110.8 mmHg
same,Activity,Rattus norvegicus [34],115.2 mmHg
